This is a sample that favours compounds with a hit; in the whole collection about 0.83% have one here.
TRPML3 agonist: agonists of human TRPML3 channel; hit rate 0.29% among 220,000; AID 1448; HEK293 TRPML3-YFP, Fluo-8 calcium fluorescence; 100% = the carbachol control signal; activation, % at 3 µM; Q8TDD5;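 active means activation above its plate's cutoff, the mean activation of the plate's test wells plus 3 SD, cut at about 12% in these data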;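 further: 0% = DMSO only wells and 100% = carbachol wells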
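Material: HEK293 cells stably carrying human TRPML3-YFP; compound dosing: single dose, 3 µM final nominal compound, 0.3% DMSO final; incubation: 1-h 37 °C dye load, 5-s basal, 120-s post-compound reads; technique: Fluo-8 intracellular calcium fluorescence, excitation 470-495 nm, emission 515-575 nm; read-out basis: percent activation from peak-to-basal fluorescence ratio, scaled between DMSO and carbachol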
OXTR ag: activates the human oxytocin receptor; AID 2435; CHO-OTR cells, Fluo-8 calcium fluorescence; normalized: DMSO 0%, oxytocin 100%; P30559; hit rate 0.32% among 320,000; activation, % at 3 µM;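 active means activation above the mean of all tested compounds plus 3 SD, cutoff set per screening run, cut at about 20% in these data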;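 further: peak over basal fluorescence ratio from a 100 s FLIPR kinetic read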
CRFR2-BP ag: agonists of human CRF-binding protein/CRF-R2 receptor complex; activation, % at 13.2 µM; AID 588473; HEK293 CRF-R2/CRF-BP, calcium dye fluorescence (FLIPR); percent of saturating CRF peptide response; hit rate 0.46% among 350,000;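 active means activation of at least 50%, plus an integration ratio under a set limit after plate pattern correction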;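 further: plate controls were neutral control wells without compound for no effect and CRF at EC100 for full effect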
V1R ag counter: activates human V1a receptor in oxytocin agonist counter-screen; CHO-V1R cells, Fluo-8 calcium fluorescence, agonist mode; 0% DMSO, 100% 3 nM vasopressin; AID 2797; P37288; hit rate 0.25% among 320,000; activation, % at 3 µM;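 active means activation above the mean activation of all tested compounds plus 3 SD, per screening run, cut at about 20% in these data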;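 further: signal is peak over basal fluorescence ratio across a 100 second FLIPR read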
Target sequence (P37288 whole entry, looked up): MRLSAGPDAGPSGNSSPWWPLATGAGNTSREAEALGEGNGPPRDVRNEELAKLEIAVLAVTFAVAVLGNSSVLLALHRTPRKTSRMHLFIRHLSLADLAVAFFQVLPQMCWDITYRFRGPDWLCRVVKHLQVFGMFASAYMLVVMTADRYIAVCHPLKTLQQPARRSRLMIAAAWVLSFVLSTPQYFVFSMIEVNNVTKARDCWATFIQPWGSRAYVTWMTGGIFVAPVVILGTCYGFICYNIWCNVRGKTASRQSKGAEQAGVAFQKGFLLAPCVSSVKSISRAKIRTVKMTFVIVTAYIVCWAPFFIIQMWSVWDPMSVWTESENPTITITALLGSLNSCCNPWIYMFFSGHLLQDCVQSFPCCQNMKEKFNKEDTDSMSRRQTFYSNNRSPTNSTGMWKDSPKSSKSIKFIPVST
OXTR potentiator: human OXTR potentiation | P30559 | CHO-OTR cells, Fluo-8 calcium fluorescence, potentiator mode; 0% = oxytocin EC15, 100% = EC100 | activation, % at 3 µM | hit rate 0.061% among 320,000 | AID 2445;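 active means activation above that plate's cutoff, the mean activation of tested compounds plus 3 SD, cut at about 6.6% in these data, passing the limit was not always enough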;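 further: 100% uses oxytocin at 75 nM as the full agonist control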
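Assay system: CHO cell line stably expressing human OTR | Also added: Oxytocin at about EC15, sub-maximal agonist stimulus | Times: Compound 6 min at room temperature before oxytocin, 100 s read | Measured by: Fluo-8 intracellular calcium fluorescence, ex 470-495, em 515-575 nm | Controls: EC15 oxytocin alone as 0%, 75 nM oxytocin as 100%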
zfTRPN1 agonist: agonists of zebrafish TRPN1 channel; HEK293 zebrafish TRPN1-YFP, Fluo-8 calcium fluorescence; 100% = response to 87 µM carbachol; activation, % at 3 µM; hit rate 0.18% among 220,000;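 active means activation above its plate's cutoff, the mean activation of test wells on that plate plus 3 SD, cut at about 19% in these data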;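 further: 0% = DMSO alone and 100% = 87 µM carbachol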
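System: zebrafish TRPN1-YFP in HEK293 cells / Dosing: 3 µM single point / Timing: dye loading 1 h at 37 °C, then 30 min room temperature / Signal: Fluo-8 calcium fluorescence, excitation 470-495 nm, emission 515-575 nm / Read-out basis: percent activation from peak over basal fluorescence ratio, control-normalized / Control set: high carbachol 87 µM, low DMSO alone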
The depositor's hits bear a star; x = not tested or not shown.

SMILES	TRPML3 agonist	OXTR ag	CRFR2-BP ag	V1R ag counter	OXTR potentiator	zfTRPN1 agonist
O=C1/C(=C/c2ccc(O)c([N+](=O)[O-])c2)SC(=S)N1Cc1ccccc1	0.5	3.5	8.4	3.3	-6.0	2.4
CCN(c1ccc(NC(=O)COC(=O)C2CCN(c3ccc(C(F)(F)F)cn3)CC2)cc1)C(C)C	x	x	-0.7	x	x	x
O=C1C2=C(SCCS2)C(=O)N1CCCO	1.3	1.3	59.2*	2.5	-0.7	0.0
COc1ccc(-c2cn3cc(C(F)(F)F)cc(Cl)c3n2)cc1	0.1	-2.4	-1.1	-1.1	10.8*	-0.1
Cc1cc(/C=C(\C#N)c2nc3ccccc3[nH]2)c(C)n1C	0.9	0.8	42.4	0.2	-8.5	0.1
CCOC(=O)c1ccc(NC(=O)Nc2ccc(F)cc2)cc1	10.2	13.6	25.8	11.4	-11.5	20.9*
CCN(CC)CC(=O)NC12CC3CC(CC(C3)C1)C2	0.2	0.7	3.0	0.1	-1.1	0.2
COc1cc([N+](=O)[O-])cc(/C=C2/SC(=S)N(Cc3ccccc3)C2=O)c1O	x	82.0*	40.2	63.6*	-25.3	x
CCCc1ccc(C(C)NC(=S)NCc2ccc(F)cc2)cc1 (configuration not stated)	x	21.2*	53.3*	21.4*	-17.2	x
CCOc1ccc(C(C)NC(=S)NCc2ccc(Cl)cc2)cc1 (configuration not stated)	10.2	16.7	95.3*	18.2	-27.9	18.0
CNC(=O)C1CN(C(=O)c2nn(Cc3ccccc3)c(=O)c3ccccc23)c2ccccc2O1 (configuration not stated)	x	x	-0.7	x	x	x
O=C(O)c1ccccc1C(=O)c1ccc(N2CCCC2)c([N+](=O)[O-])c1	0.7	1.1	11.4	0.9	0.4	3.0
S=c1nc(-c2ccccc2)n(-c2ccccc2)[nH]1	x	0.3	0.6	-0.1	-0.2	x
CN1/C(=C\C=C(/C#N)C(=O)Nc2ccc(Cl)cc2)C(C)(C)c2ccccc21	0.3	4.2	140.7*	1.9	-8.6	5.2
CCN1C(N(C)CCc2cccs2)=N[C@@H](c2ccccc2)C(C(=O)OC)=C1C	x	1.3	-0.8	0.1	-5.9	x
Cc1noc(C)c1COc1ccc(C(=O)NCc2cccs2)cc1	x	0.3	-3.3	0.6	-4.4	x
CC(C)Cc1ccc(C(C)C(=O)Nc2ccc(O)cc2)cc1 (configuration not stated)	22.0*	50.1*	78.1*	44.3*	-19.6	44.6*
N#CC(C#N)=C(Nc1ccc(F)cc1)SCc1cccc(F)c1	20.8*	11.4	105.0*	11.5	-8.4	24.8*
NN=C1c2ccccc2C(=O)C1C(=O)C(c1ccccc1)c1ccccc1 (configuration not stated)	x	x	10.0	x	x	x
CC(C)(C)C(=O)c1sc2nc(-c3cccs3)cc(C(F)(F)F)c2c1N	0.6	3.0	82.8*	3.8	-4.8	1.1
CCn1cc(/C=C/c2cc[n+](C)cc2)c2ccccc21	x	9.0	56.2*	8.9	-14.8	x
Nc1ccccc1C(=O)N/N=C1\C2CN3CCN(C2)CC1(c1ccccc1)C3	0.7	0.5	0.5	0.3	14.2*	1.1
NS(=O)(=O)c1cnccc1Oc1cccc(Cl)c1	x	0.0	-1.4	-0.5	-1.2	x
CC(C)Cc1ccc([C@H](C)C(=O)O)cc1	x	0.6	0.2	-0.5	-8.5	x
COc1cc(/C=c2\s/c(=C(/C#N)C(=O)N3CCCC3)n(-c3ccccc3)c2=O)ccc1O	3.4	11.7	66.9*	16.6	-11.9	9.6
SMILES	TRPML3 agonist	OXTR ag	CRFR2-BP ag	V1R ag counter	OXTR potentiator	zfTRPN1 agonist
O=C(Nc1ccc2c(c1)OCCO2)c1c[nH]c(=O)n(-c2ccc(F)c(Cl)c2)c1=O	x	3.1	-0.9	2.8	-4.4	x
COc1ccc(-c2nn(-c3ccccc3)cc2C2CC(c3cccs3)=NN2C(=O)CCCC(=O)O)cc1 (configuration not stated)	0.6	7.5	-0.2	7.3	-12.4	1.8
COCC(=O)Nc1ncc(S(=O)(=O)c2ccc([N+](=O)[O-])cc2)s1	1.1	4.6	-1.2	4.1	-3.1	2.0
CCN(CC)c1ccc2cc(C(=O)Nc3ccccn3)c(=O)oc2c1	0.1	2.5	262.6*	1.9	-4.1	1.7
CCOC(=O)/C(=C/c1ccc(OC(=O)c2ccncc2)cc1)C(C)=O	0.0	-0.1	0.0	0.2	-20.4	0.6
CC(=O)c1ccc(NC(=S)NC(NC(=O)c2ccco2)C(Cl)(Cl)Cl)cc1 (configuration not stated)	1.7	61.2*	2.2	37.7*	-23.6	0.9
COc1ccc2c(c1)C(=O)C1NC(=O)NC(=O)C1(Br)N2 (configuration not stated)	x	x	-2.9	x	x	x
O=C(Nc1cc(C(F)(F)F)ccc1Cl)c1cccnc1	x	-0.9	105.9*	0.8	-6.3	x
Cc1ccc(S(=O)(=O)NCc2ccncc2)c(C)c1C	5.4	16.3	53.2*	10.9	-14.8	8.1
C#CCOCCOCCOCCNc1nc(N2CCN(C(=O)CCCCCCCCCCNC(=O)[C@H](CCCCN)n3cc(C[C@@H](C)CC)nn3)CC2)nc(N2CCN(C(=O)CCCCCCCCCCNC(=O)[C@@H]([C@H](C)O)n3cc(C)nn3)CC2)n1	x	3.6	5.3	15.6	-7.7	x
CCN(CC)C(=O)Cn1cc(C(=O)C(=O)NCCCN2CCCCC2)c2ccccc21	x	-0.9	-1.0	0.8	-8.0	x
COc1ccc(Cn2c(C3CCCCC3)nc3c(c(=O)c4ccccc4n3C)c2=O)cc1	-0.3	-0.1	-1.2	-0.8	-11.3	0.0
Cc1ccc(S(=O)(=O)/N=C2/NC(=O)/C(=C/c3ccc(Br)o3)S2)cc1	-0.4	-1.3	-1.7	2.7	-4.4	-0.7
CC(C)n1cc(/C=C/c2cc[n+](C)cc2)c2ccccc21	x	x	58.2*	x	x	x
C[C@H](CO)N1C[C@H](C)[C@@H](CN(C)C(=O)CCC(F)(F)F)OCc2cnnn2CCCC1=O	x	x	0.3	x	x	x
COC(=O)c1ccc2c(c1)C(C)(C)C(/C=C/c1ccc(O)cc1)=[N+]2C	5.2	17.6	51.2*	16.1	-9.6	7.0
CCN(CC)c1ccc2cc(-c3nnc(-c4ccncc4)o3)c(=O)oc2c1	27.3*	x	336.5*	x	x	47.1*
CCN(CC)c1ccc2cc(NC(=O)CCC(=O)O)c(=O)oc2c1	1.6	3.5	88.2*	3.7	-6.1	3.6
Cc1cc(C)cc(OCC(=O)OCC(=O)Nc2cc(S(=O)(=O)N3CCOCC3)ccc2Cl)c1	x	0.9	0.4	0.9	-7.8	x
Cc1ccc(NC(=O)CCS(=O)(=O)c2cccc3nonc23)c(Br)c1	x	0.1	0.5	0.8	-2.4	x
CCOc1cc(N(CC)CC)ccc1/C=C(/C#N)c1nc2ccccc2[nH]1	3.0	114.1*	96.6*	115.8*	-24.4	7.0

Screening data (PubChem BioAssay)
